MT stabilize HCS: stabilizes microtubules in HeLa cells | HeLa tubulin immunostaining HCS, 24 h; share of cells brighter than vehicle mean+2SD | % tubulin-high responders, % at 10 µM | 200,000 compounds, 0.83% hits | AID 2205;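 active = plate Z-score above 3 for both tubulin-high and condensed-nucleus cell shares, with cell loss under 80%, at 10 µM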;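 note: anti alpha tubulin signal scored within the nucleus-defined area of each cell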
Dynein cargo inh: blocks dynein driven cargo transport along microtubules | 3617.4 mouse cells, GR-EGFP nuclear translocation imaging; test concentration mostly 20 µM; stimulated with dexamethasone, 1 µM; active compounds read low | z-score, hits read low | 220,000 compounds, 0.47% hits | AID 1381;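 active = plate z-score of nuclear minus cytoplasmic receptor signal below a set negative limit, without overly bright fluorescence or cell loss, cut at about -3.5 in these data, passing the limit was not always enough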;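 note: z-score of nuclear minus cytoplasmic ring GR-EGFP intensity difference per well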
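Buffer or medium – tet-free medium with charcoal-stripped serum · Signal – automated 10x imaging of fixed Hoechst-stained cells · Also added – dexamethasone agonist, 1.0 µM final, for 30 min · Incubation – induction 48 h, compound 1 h, agonist 30 min · Read-out – GR-EGFP nuclear translocation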
bCat nuc transl: beta-catenin nuclear translocation modulation; nuclear translocation activity, % at 5 µM; AID 1665; HeLa beta-catenin nuclear translocation, immunofluorescence imaging; 190,000 compounds, 0.3% hits;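 active = nuclear translocation activity above 50% at 5 µM, with a well cell count of 50 or more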;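 note: per-cell ratio of nuclear to cytoplasmic median beta-catenin stain intensity; plate controls were DMSO negative control for no effect and GSK-3 inhibitor IX positive control for full effect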
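Signal – beta-catenin immunofluorescence imaging with DAPI · Test system – human HeLa cell line · Dosing – 5 µM primary single dose, 0.1% DMSO, 0.02–20 µM confirmation series · Measure – % activation, nuclear-to-cytoplasmic median beta-catenin signal ratio per cell · Incubation – 24 h compound exposure at 37°C, 5% CO2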
Autophagy HCS: modulators of autophagy; AID 463193; calls only at 10 µM (by protocol); MEF GFP-LC3 puncta imaging; test concentration mostly 10 µM; 190,000 compounds, 0.98% hits;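 active = percentage of spot-positive cells more than 3 SD above its plate mean, without a fluorescence outlier flag or 80% toxicity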;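 note: spot-positive cell cutoff set from DMSO-treated cells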
Hsp70 activator: switches on Hsp70 transcription. HeLa Hsp70 promoter luciferase reporter, luminescence; scaled: vehicle 0, proteasome-inhibitor control 100%. AID 1203. 200,000 compounds, 0.04% hits. activation, % at 10 µM;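 active = activation above the mean across all tested compounds plus 3 SD, cutoff set per campaign, cut at about 5.5% in these data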;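 note: 100% = MG132 at 30 µM as the positive control and 0% = DMSO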
* hit, by the source's call; i = inactive; / = not tested or not shown; + = active, no number. Hits are enriched below; roughly 2.1% of the tested compounds scored in any of these assays.

SMILES | MT stabilize HCS | Dynein cargo inh | bCat nuc transl | Autophagy HCS | Hsp70 activator
Brc1cc(Cc2nnc(-c3ccccc3)o2)c(Br)s1 | / | 0.46 | 2 | / | /
CCOc1cccc(NC(=O)C2CC(=O)N(c3ccc(F)cc3)C2)c1 (stereo not drawn) | 2 | -0.81 | 0 | i | 0
COc1ccccc1NC(=S)N(Cc1ccco1)Cc1cc2cc(C)c(C)cc2[nH]c1=O | 7 | -0.31 | 64* | i | 0
COC(=O)c1ccc(Cl)c(NS(=O)(=O)c2ccc3c(c2)OCCO3)c1 | 39* | -0.079 | / | i | 0
C=C(C)COc1ccc(-c2[nH]ncc2-c2ccc(Br)cc2)c(O)c1 | 19* | -0.58 | 39 | i | 0
CC(=O)C1=C(C)NC(SCSc2ccccc2)=C(C#N)C1c1cccnc1 (stereo not drawn) | 3 | 0.38 | 1 | i | 0
CCOc1ccc(S(=O)(=O)N(CC(=O)N/N=C/c2ccc(-c3ccc([N+](=O)[O-])cc3)o2)c2ccccc2)cc1 | 26* | -1.2 | 60* | i | 0
COc1ccc(C2=NOC(C(=O)Nc3cccnc3Cl)C2)cc1 (stereo not drawn) | 2 | 0.51 | 0 | + | 0
CCC(CC)c1nc(C#N)c(NCc2ccccc2)o1 | 15* | 1.6 | 4 | i | 0
Cc1ccc(-c2csc3nc4c5ccccc5c(NCCCN(C)C)nn4c(=O)c23)cc1 | 77* | -6 | 6 | + | 0
c1ccc(CN2CCC(N3CCN(Cc4ccc5c(c4)OCO5)CC3)CC2)cc1 | / | 0.24 | 2 | / | /
CCOC(=O)c1ccc(N/C=C\C(=O)c2cccc(OC)c2)cc1 | 2 | 0.022 | 4 | i | 0
O=C(Nc1cc(C(F)(F)F)cc(C(F)(F)F)c1)Nc1cnn(-c2ccc([N+](=O)[O-])cc2)c1C(F)(F)F | / | 0.25 | 22 | / | /
CC1=NNC(=O)/C1=C\c1cn(-c2ccccc2)nc1-c1ccc(Cl)cc1 | 79 | 0.44 | 1 | + | 0
Cc1cc(-c2nnc(CSc3nnc(NC(=O)c4ccc(C(C)(C)C)cc4)s3)o2)ccc1[N+](=O)[O-] | / | -0.16 | -1 | / | /
CCOc1cc(C)c(C(C)C)cc1S(=O)(=O)n1cnc(C)c1 | 18* | -0.68 | 0 | i | 0
O=C(c1cccc(S(=O)(=O)N2CCOCC2)c1)N1CCCCCC1 | 3 | 1.6 | 2 | + | 0
O=C(COc1ccc(C(=O)c2ccccc2)cc1)NCc1ccc(F)cc1 | 9.7* | 0.056 | 158* | i | 0
COc1ccc(CCn2c(-n3nc(C)cc3C)nc3c2c(=O)[nH]c(=O)n3C)cc1 | 27 | -0.36 | / | + | 0
COc1ccccc1-c1cc(C(=O)Nc2cc(C)nn2-c2ccccc2)no1 | 47* | 0.25 | 9 | i | 0
Cc1cc(C)c(OCC(=O)N/N=C/c2ccc3c(c2)OCO3)c(C)c1 | 26* | 0.36 | 26 | i | 0
CCCCN1CC(O)=C(c2nc(-c3ccc(Cl)cc3)cs2)C1=N | 2 | -0.48 | / | + | 0
Oc1ccccc1CN1CCCN(Cc2ccccc2O)C1 | 3 | -0.079 | 1 | + | 0
CCCCc1ccc(NC(=O)C(=O)NCCN2CCN(Cc3ccc([N+](=O)[O-])cc3)CC2)cc1 | 3 | 0.3 | 3 | i | 0
COCCNC(=O)COC(=O)c1ccc(OCC(=O)Nc2ccccc2OC)c(OC)c1 | 6 | 0.068 | -4 | i | 0
SMILES | MT stabilize HCS | Dynein cargo inh | bCat nuc transl | Autophagy HCS | Hsp70 activator
CCN(CC)S(=O)(=O)c1ccc2oc(C(=O)NCC3COc4ccccc4O3)c(C)c2c1 (stereo not drawn) | 23 | 0.075 | / | + | 0
COC(=O)c1c(C)[nH]c(C(=O)N2CCN(c3ccc(OC)cc3)CC2)c1C | 4 | -0.049 | -1 | i | 0
COC(=O)c1cc(=O)n(Cc2cccs2)c(=Nc2ccc(F)cc2)s1 | 5 | -1.6 | -2 | i | 0
CC1(C)CC(NC(=S)Nc2ccc([N+](=O)[O-])cc2)CC(C)(C)N1 | 2 | -1.3 | 2 | i | 0
O=Cc1ccccc1Oc1ccccc1 | 2 | -0.36 | -4 | i | 0
Cc1cccc(NC(=O)CSc2cc(C)c(C#N)c3nc4ccccc4n23)c1 | / | -2.1 | 1 | / | /
NC(=O)/C(=C/c1ccco1)C(N)=S | / | -0.3 | -1 | / | /
C=CCOc1ccc(C2C(C#N)=C(N)N(Nc3ccccc3)C3=C2C(=O)CCC3)cc1OC (stereo not drawn) | 40* | 0.075 | 0 | i | 0
COc1ccc(CN2C(=O)C3C4C=CC(C4)C3C2=O)cc1 (stereo not drawn) | 3 | -0.61 | 2 | i | 0
Cc1ccc(Cn2c(=N)n(CC(O)COc3ccccc3)c3ccccc32)cc1 (stereo not drawn) | 2 | -0.66 | / | + | 0
Cc1ccc(S(=O)(=O)Nc2ccnc3ccccc23)cc1 | 1 | -0.13 | -3 | i | 0
CCOC(=O)N1CCN(/C=C(\C#N)c2nc3ccccc3s2)CC1 | 4 | -3.3 | -5 | + | 0
COc1ccc2oc(=Nc3cc(F)ccc3F)c(C(N)=O)cc2c1 | 15 | 1.3 | / | + | 0
Clc1ccc(C2=CSC3=NCCN23)cc1Cl | 2 | -0.63 | -4 | + | 0
COc1ccc2oc(-c3ccccc3[N+](=O)[O-])cc(=O)c2c1 | 16* | -0.22 | 18 | i | 0
COc1ccc(-c2cc(C(=O)N3CCN(c4ccccn4)CC3)c3ccccc3n2)cc1 | 29* | -0.44 | 0 | i | 0
c1cncc(-c2nc(N3CCOCC3)c3c4c(sc3n2)CCC4)c1 | 7 | -0.57 | -4 | i | 0
CCOc1cc(-c2c(C#N)c(N)nc3c2CCCC3C)ccc1O (stereo not drawn) | 23* | -0.41 | / | i | 0
CCN(CC)c1nc2c(c(=O)n(C)c(=O)n2C)n1CC(=O)c1ccccc1 | / | 0.54 | 0 | / | /
COC(=O)N/N=C/c1cc(C)n(-c2cccc3ccccc23)c1C | 3 | 0.023 | -1 | i | 0
CCCSc1nnc(NC(=O)Nc2ccccc2OC)s1 | / | -0.63 | 0 | / | /
CCOc1ccc(N2C(=O)CC(Sc3nc(C)cc(C)n3)C2=O)cc1 (stereo not drawn) | 2 | -1 | -2 | i | 0
Nc1cc([N+](=O)[O-])ccc1N1C(=O)CCCC1=O | / | -0.16 | 0 | / | /
NNc1nc2c(-c3ccc(Cl)cc3)nnn2c2ccccc12 | 8 | 1.2 | -1 | + | 0
O=C(/C=C/c1cccc([N+](=O)[O-])c1)N1CCOCC1 | 1 | -0.047 | -2 | i | 0
CCNC(=O)COC(=O)c1cc(C)n(-c2ccccc2)c1C | 2 | 0.086 | -3 | i | 0
C=COC(=O)CSc1nc(-c2cccs2)ccc1C#N | 9 | -0.87 | -1 | i | 1
COc1ccc2c(c1)c1nc3ccccc3nc1n2CC(=O)OC(C)C | 2 | 0.94 | / | + | 0
CCOC(=O)C1CCCN(C(=O)CNS(=O)(=O)c2ccc(Br)s2)C1 (stereo not drawn) | 2 | -0.22 | -1 | i | 0
